The record followed here is paper PMC2904523 (Journal of medicinal chemistry, 2010).

Data set [1] relates to RT of HIV-1DH012 (lysate). Put plainly: RT enzymatic inhibition. In kind it is biochemical. To be noted: RT from HIV-1DH012 lysate; Figure 3; average of three assays. In short, it runs like this: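 Reverse transcriptase came from a lysate of HIV-1DH012, a primary viral isolate. Enzyme activity was measured at various test compound concentrations with a commercial colorimetric HIV-1 RT kit, following the manufacturer's protocol. Each value is the average of three independent assays.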

Data set [2] deals with HIV-1 IIIB. Put plainly: HIV growth inhibition assay in H9 lymphocytes. To be noted: for EC50 (concentration that causes 50% inhibition of HIV-1 IIIB replication): HIV-1 IIIB in H9 cells, Panacos, average of three independent assays; for selectivity ratio at 6 days: human, SI (selective index) = CC50/EC50, HIV-1 IIIB in H9 cells.

SMILES strings stand for the structures. Where only a bound is given, the exact number is not on record here.

Regarding `Cc1cc(C#N)cc(C)c1Oc1nc(Nc2ccc(C#N)cc2)nc(N)c1Br` [Compound 4, etravirine, reference compound], the RT inhibition activity entry in data set [1] is “potently inhibited RT activity”.

With `Cc1cc(Br)cc(C)c1Oc1cc(Nc2ccc(C#N)cc2)c([N+](=O)[O-])cc1[N+](=O)[O-]` [Compound 19, 5-(4″-Bromo-2″,6″-dimethylphenoxy)-N-(4′-cyanophenyl)-2,4-dinitrsoaniline], in data set [2], the “EC50 (concentration that causes 50% inhibition of HIV-1 IIIB replication)” value is reported as “sub-micromolar level”.

With `Cc1cccc(C)c1Oc1cc(Nc2ccc(C#N)cc2)c([N+](=O)[O-])cc1[N+](=O)[O-]` [Compound 20, N-(4′-Cyanophenyl)-5-(2″,6″-dimethylphenoxy)-2,4-dinitroaniline], in data set [2], the “EC50 (concentration that causes 50% inhibition of HIV-1 IIIB replication)” value is recorded as “sub-micromolar level” and the selectivity ratio at 6 days was in the range of 113 to 313.

Turning to `Cc1cc(C)c(Oc2cc(Nc3ccc(C#N)cc3)c([N+](=O)[O-])cc2[N+](=O)[O-])c(C)c1` [Compound 22, N-(4′-Cyanophenyl)-2,4-dinitro-5-(2″,4″,6″-trimethylphenoxy)aniline], in data set [2], the “EC50 (concentration that causes 50% inhibition of HIV-1 IIIB replication)” value is “sub-micromolar level” and the selectivity ratio at 6 days lay in the range of 113 to 313.

On to `Cc1cc(Br)cc(C)c1Oc1ccc([N+](=O)[O-])c(Nc2ccc(C#N)cc2)c1` [Compound 24, 5-(4″-Bromo-2″,6″-dimethylphenoxy)-N-(4′-cyanophenyl)-2-nitroaniline], for which, in data set [2], the “EC50 (concentration that causes 50% inhibition of HIV-1 IIIB replication)” value is recorded as “sub-micromolar level” and the selectivity ratio at 6 days lay within 113 to 313.

On to `Cc1cc(C#N)cc(C)c1Oc1ccc([N+](=O)[O-])c(Nc2ccc(C#N)cc2)c1` [Compound 26, 5-(4″-Cyano-2″,6″-dimethylphenoxy)-N-(4′-cyanophenyl)-2-nitroaniline], for which the “EC50 (concentration that causes 50% inhibition of HIV-1 IIIB replication)” value in data set [2] is on record as “sub-micromolar level”.

As for `Cc1cc(Br)cc(C)c1Oc1cc(Nc2ccc(C#N)cc2)c(N)cc1N` [Compound 32, 5-(4″-Bromo-2″,6″-dimethylphenoxy)-N^1-(4′-cyanophenyl)benzene-1,2,4-triamine], the “EC50 (concentration that causes 50% inhibition of HIV-1 IIIB replication)” value in data set [2] is “sub-micromolar level”.

As for `Cc1cc(C#N)cc(C)c1Oc1cc(Nc2ccc(C#N)cc2)c(N)cc1N` [Compound 34, 5-(4″-Cyano-2″,6″-dimethylphenoxy)-N^1-(4′-cyanophenyl)benzene-1,2,4-triamine], the RT inhibition activity result in data set [1] is reported as “potently inhibited RT activity”.

Take `Cc1cc(Br)cc(C)c1Oc1cc(Nc2ccc(C#N)cc2)c(N)cc1[N+](=O)[O-]` [Compound 36, 5-(4″-Bromo-2″,6″-dimethylphenoxy)-N^1-(4′-cyanophenyl)-4-nitrobenzene-1,2-diamine]: in data set [2], the selectivity ratio at 6 days is greater than 2800.

As for `Cc1cc(C#N)cc(C)c1Oc1cc(Nc2ccc(C#N)cc2)c(N)cc1[N+](=O)[O-]` [Compound 37, 5-(4″-Cyano-2″,6″-dimethylphenoxy)-N^1-(4′-cyanophenyl)-4-nitrobenzene-1,2-diamine], the RT inhibition activity result in data set [1] is recorded as “potently inhibited RT activity”.
